Reference: ChEMBL document CHEMBL4680371, “Design and Structure-Activity Relationship of a Potent Furin Inhibitor Derived from Influenza Hemagglutinin” (ACS Med Chem Lett, 2021)
The source made the active and inactive calls. The rule behind the calls is not given here. Where a SMILES comes first, the peptide text is derived from it.

Key:
[1] = molecular target: Proprotein convertase subtilisin/kexin type 5 (Homo sapiens) (UniProt Q92824); assay: Inhibition of recombinant soluble human PC5 using pyroGlu-Arg-Thr-Lys-Arg-methyl-coumaryl-7-amide as substrate measured after 1 hr
Proprotein convertase subtilisin/kexin type 5 (Homo sapiens), sequence (Q92824 whole entry): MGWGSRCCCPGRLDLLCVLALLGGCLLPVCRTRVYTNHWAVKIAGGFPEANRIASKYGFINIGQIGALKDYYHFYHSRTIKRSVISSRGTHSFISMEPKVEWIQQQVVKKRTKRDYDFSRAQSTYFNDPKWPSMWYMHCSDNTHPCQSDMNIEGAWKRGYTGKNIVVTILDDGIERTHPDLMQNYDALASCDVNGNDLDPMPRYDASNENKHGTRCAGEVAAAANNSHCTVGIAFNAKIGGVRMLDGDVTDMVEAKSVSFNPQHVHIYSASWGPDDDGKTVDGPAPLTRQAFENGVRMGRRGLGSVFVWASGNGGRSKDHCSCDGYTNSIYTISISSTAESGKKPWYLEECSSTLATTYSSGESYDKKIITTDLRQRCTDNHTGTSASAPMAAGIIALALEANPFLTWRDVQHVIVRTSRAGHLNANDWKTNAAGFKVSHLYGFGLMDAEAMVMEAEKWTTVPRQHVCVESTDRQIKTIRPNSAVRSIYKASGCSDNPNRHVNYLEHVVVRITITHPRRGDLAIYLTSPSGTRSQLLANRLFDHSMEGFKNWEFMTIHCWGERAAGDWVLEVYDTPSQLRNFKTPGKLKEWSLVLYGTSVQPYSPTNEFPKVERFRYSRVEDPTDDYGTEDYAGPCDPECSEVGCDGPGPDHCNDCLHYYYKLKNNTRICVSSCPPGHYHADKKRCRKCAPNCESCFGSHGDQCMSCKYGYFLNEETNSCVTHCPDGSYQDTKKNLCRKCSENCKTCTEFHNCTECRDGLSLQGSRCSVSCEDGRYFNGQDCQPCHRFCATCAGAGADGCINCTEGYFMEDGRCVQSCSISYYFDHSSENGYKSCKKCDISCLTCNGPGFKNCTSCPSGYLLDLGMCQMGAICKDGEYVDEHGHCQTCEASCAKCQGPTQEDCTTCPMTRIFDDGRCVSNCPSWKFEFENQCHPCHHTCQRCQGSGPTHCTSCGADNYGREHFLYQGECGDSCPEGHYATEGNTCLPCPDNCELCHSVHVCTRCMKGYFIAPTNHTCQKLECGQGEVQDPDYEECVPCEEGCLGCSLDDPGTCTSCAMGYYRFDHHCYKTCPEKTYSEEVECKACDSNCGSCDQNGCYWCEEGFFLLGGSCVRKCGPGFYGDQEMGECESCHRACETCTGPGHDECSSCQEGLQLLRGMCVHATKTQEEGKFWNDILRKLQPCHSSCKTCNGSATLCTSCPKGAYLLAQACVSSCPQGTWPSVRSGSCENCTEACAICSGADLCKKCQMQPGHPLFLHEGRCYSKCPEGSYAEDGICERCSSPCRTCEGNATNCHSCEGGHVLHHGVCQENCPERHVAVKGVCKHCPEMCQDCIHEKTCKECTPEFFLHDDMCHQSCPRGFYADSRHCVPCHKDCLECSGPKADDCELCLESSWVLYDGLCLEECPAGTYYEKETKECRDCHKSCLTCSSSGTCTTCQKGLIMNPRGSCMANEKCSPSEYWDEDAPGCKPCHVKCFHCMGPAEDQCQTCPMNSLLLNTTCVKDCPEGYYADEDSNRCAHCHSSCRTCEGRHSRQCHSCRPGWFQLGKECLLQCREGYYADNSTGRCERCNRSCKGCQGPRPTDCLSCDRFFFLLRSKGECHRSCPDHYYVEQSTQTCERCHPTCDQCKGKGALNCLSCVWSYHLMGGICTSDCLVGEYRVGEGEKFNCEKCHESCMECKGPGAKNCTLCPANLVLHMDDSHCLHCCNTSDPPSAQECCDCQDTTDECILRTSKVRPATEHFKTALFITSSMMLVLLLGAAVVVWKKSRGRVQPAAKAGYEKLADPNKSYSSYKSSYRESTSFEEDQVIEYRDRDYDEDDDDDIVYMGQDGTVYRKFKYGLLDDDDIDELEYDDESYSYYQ

[2] = molecular target: T1, Proprotein convertase subtilisin/kexin type 7 (Homo sapiens) (UniProt Q16549); assay: Inhibition of recombinant soluble human PC7 using pyroGlu-Arg-Thr-Lys-Arg-methyl-coumaryl-7-amide as substrate measured after 1 hr
T1 sequence (whole entry): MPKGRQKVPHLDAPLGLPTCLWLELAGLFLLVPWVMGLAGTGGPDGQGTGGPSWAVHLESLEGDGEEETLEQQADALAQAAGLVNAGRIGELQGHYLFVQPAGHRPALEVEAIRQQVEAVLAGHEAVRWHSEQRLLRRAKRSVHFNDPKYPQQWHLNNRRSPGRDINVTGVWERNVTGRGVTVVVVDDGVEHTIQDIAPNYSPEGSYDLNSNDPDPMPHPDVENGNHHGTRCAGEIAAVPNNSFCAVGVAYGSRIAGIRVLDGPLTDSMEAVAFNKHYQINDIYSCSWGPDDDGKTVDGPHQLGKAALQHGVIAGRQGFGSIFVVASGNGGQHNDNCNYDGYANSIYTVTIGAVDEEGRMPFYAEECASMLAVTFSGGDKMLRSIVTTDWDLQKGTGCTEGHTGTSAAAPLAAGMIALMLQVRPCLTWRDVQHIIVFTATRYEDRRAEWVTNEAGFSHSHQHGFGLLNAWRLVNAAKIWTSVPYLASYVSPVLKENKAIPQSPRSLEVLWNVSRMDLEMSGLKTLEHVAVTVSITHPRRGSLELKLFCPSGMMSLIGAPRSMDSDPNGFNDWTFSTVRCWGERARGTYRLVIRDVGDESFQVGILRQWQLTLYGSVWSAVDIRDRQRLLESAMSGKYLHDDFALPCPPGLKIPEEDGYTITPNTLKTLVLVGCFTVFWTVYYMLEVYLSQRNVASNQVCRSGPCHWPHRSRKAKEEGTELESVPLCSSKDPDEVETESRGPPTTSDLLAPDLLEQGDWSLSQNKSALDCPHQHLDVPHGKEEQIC

[3] = molecular target: T2, Proprotein convertase subtilisin/kexin type 6 (Homo sapiens) (UniProt P29122); assay: Inhibition of recombinant soluble human PACE4 using pyroGlu-Arg-Thr-Lys-Arg-methyl-coumaryl-7-amide as substrate measured after 1 hr
T2 sequence (whole entry): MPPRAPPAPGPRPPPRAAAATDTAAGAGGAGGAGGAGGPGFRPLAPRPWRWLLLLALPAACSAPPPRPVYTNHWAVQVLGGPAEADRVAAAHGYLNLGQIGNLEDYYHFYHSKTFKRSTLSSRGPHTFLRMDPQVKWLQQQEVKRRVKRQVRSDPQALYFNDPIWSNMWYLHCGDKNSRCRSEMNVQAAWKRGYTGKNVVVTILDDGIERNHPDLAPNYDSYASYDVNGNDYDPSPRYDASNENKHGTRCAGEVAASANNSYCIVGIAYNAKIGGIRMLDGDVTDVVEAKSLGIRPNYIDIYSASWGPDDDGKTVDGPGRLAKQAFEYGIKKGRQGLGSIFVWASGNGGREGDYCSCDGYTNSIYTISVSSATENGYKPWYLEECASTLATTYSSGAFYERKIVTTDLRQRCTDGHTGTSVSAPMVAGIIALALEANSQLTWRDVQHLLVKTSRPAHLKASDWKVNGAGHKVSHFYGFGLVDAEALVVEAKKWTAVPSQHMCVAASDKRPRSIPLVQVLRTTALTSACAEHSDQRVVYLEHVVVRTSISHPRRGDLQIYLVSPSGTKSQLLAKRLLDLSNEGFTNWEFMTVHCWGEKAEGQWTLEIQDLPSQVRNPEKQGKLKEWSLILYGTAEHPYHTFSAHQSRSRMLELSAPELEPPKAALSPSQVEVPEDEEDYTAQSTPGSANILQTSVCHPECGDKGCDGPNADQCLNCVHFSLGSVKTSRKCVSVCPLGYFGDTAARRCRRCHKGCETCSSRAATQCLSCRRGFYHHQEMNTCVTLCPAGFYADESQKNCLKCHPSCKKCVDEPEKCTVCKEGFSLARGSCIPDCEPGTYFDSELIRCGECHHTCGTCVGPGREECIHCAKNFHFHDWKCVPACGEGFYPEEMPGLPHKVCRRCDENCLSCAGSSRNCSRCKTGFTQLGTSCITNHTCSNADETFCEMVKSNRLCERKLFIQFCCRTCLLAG

Furin [4] = molecular target: T3, Furin (Homo sapiens, UniProt P09958); assay: Potency index, ratio of CF1 Ki to test compound Ki for recombinant soluble human furin using pyroGlu-Arg-Thr-Lys-Arg-methyl-coumaryl-7-amide as substrate measured after 1 hr
T3 sequence (P09958 whole entry): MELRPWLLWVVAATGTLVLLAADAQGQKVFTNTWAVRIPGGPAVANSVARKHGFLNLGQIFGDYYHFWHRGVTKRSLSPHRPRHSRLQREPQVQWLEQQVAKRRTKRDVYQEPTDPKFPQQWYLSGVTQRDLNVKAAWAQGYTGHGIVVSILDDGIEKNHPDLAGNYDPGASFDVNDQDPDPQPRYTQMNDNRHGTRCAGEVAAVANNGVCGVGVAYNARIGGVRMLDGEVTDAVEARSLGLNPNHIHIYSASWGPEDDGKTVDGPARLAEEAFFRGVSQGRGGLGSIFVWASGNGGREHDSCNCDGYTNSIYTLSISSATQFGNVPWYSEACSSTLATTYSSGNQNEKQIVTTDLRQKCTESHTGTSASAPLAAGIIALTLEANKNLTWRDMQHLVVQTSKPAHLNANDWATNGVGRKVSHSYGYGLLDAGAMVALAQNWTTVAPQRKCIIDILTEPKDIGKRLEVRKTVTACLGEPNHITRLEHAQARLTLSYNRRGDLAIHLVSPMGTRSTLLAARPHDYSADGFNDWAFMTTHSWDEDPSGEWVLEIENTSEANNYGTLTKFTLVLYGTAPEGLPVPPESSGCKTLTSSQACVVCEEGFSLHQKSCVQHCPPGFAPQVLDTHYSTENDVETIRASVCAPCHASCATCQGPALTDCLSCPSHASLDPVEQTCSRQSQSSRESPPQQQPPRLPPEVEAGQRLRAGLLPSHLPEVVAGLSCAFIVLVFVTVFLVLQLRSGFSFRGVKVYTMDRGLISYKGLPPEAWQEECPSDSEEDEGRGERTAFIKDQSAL

Furin [5] = molecular target: T3, Furin; assay: Inhibition of recombinant soluble human furin using pyroGlu-Arg-Thr-Lys-Arg-methyl-coumaryl-7-amide as substrate measured after 1 hr
Procedure, shortened: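 Soluble human recombinant furin was tested in a competitive kinetic assay. Ki is reported as the mean ± SD of at least two independent experiments.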

[6] = Stability of the compound in CD1 mouse plasma assessed as intact compound remaining measured after 2 mins by LC-MS/MS analysis; assay type: ADME, cell-free; conditions: read-out: Stabilty
Procedure, shortened: (§1)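 Peptide incubated ex vivo in mouse plasma at 37 °C and sampled at several time points, using the ng/mL concentration range. Intact peptide quantified by high-resolution mass spectrometry and expressed as percentage remaining; t1/2 derived from the time course. Each time point run in triplicate; mean and mean ± SD reported.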

[7] = Half life in CD1 mouse plasma by LC-MS/MS analysis; assay type: ADME, cell-free; conditions: for half-life: CD1, mouse; procedure, shortened: as §1

## CC[C@H](C)[C@H](NC(=O)[C@H](CCCNC(=N)N)NC(=O)[C@H](C)NC(=O)[C@H](CCCNC(=N)N)NC(C)=O)C(=O)N[C@@H](CCCNC(=N)N)C(=O)N[C@@H](CCCCN)C(=O)N[C@@H](CCCCN)C(=O)N[C@@H](CCCNC(=N)N)C(=O)N[C@H](C(N)=O)[C@@H](C)O
[1]
  inhibition: Active
[2]
  inhibition: inactive
[3]
  inhibition: Active
Furin [4]
  Ratio Ki: 2
Furin [5]
  Ki: 6 nM

## CC[C@H](C)[C@H](NC(=O)[C@H](CCCNC(=N)N)NC(=O)[C@H](C)NC(=O)[C@@H]1CCCN1C(C)=O)C(=O)N[C@@H](CCCNC(=N)N)C(=O)N[C@@H](CCCCN)C(=O)N[C@@H](CCCCN)C(=O)N[C@@H](CCCNC(=N)N)C(=O)N[C@H](C(N)=O)[C@@H](C)O (Ac-PARIRKKRT-NH2)
[6]
  remaining at 2 min: 15%
[7]
  half-life: 44.4 s
Furin [5]
  Ki: 8 nM

## CC(=O)N[C@@H](CCCNC(=N)N)C(=O)N[C@@H](C)C(=O)N[C@@H](CCCNC(=N)N)C(=O)N[C@@H](CCCNC(=N)N)C(=O)N[C@@H](CCCNC(=N)N)C(=O)N[C@@H](CCCCN)C(=O)N[C@@H](CCCCN)C(=O)N[C@@H](CCCNC(=N)N)C(=O)N[C@H](C(N)=O)[C@@H](C)O
[1]
  inhibition: Active
[2]
  inhibition: inactive
[3]
  inhibition: Active
[7]; mouse
  t1/2: 212 s
Furin [5]
  Ki: 15 nM

## CC(=O)N[C@@H](CCCNC(=N)N)C(=O)N[C@@H](C)C(=O)N[C@@H](CCCNC(=N)N)C(=O)N[C@@H](CC(N)=O)C(=O)N[C@@H](CCCNC(=N)N)C(=O)N[C@@H](CCCCN)C(=O)N[C@@H](CCCCN)C(=O)N[C@@H](CCCNC(=N)N)C(=O)N[C@H](C(N)=O)[C@@H](C)O
[1]
  inhibition: Active
[2]
  inhibition: inactive
[3]
  inhibition: Active
Furin [5]
  Ki: 18 nM

## CC(=O)N[C@@H](CCCNC(=N)N)C(=O)N[C@@H](C)C(=O)N[C@@H](CCCNC(=N)N)C(=O)N[C@@H](CCCCN)C(=O)N[C@@H](CCCNC(=N)N)C(=O)N[C@@H](CCCCN)C(=O)N[C@@H](CCCCN)C(=O)N[C@@H](CCCNC(=N)N)C(=O)N[C@H](C(N)=O)[C@@H](C)O
Furin [4]
  Ratio Ki: 2
Furin [5]
  Ki: 7 nM

## CC(=O)N[C@@H](CCCNC(=N)N)C(=O)N[C@@H](C)C(=O)N[C@@H](CCCNC(=N)N)C(=O)N[C@@H](Cc1ccccc1)C(=O)N[C@@H](CCCNC(=N)N)C(=O)N[C@@H](CCCCN)C(=O)N[C@@H](CCCCN)C(=O)N[C@@H](CCCNC(=N)N)C(=O)N[C@H](C(N)=O)[C@@H](C)O
[1]
  inhibition: Active
[2]
  inhibition: inactive
[3]
  inhibition: Active
[7]
  half-life: 19.2 s
Furin [5]
  Ki: 21 nM

## CC(=O)N[C@@H](CCCNC(=N)N)C(=O)N[C@@H](C)C(=O)N[C@@H](CCCNC(=N)N)C(=O)N[C@H](C(=O)N[C@@H](CCCNC(=N)N)C(=O)N[C@@H](CCCCN)C(=O)N[C@@H](CCCCN)C(=O)N[C@@H](CCCNC(=N)N)C(=O)N[C@H](C(N)=O)[C@@H](C)O)C(C)C
Furin [4]
  Ratio Ki: 2
Furin [5]
  Ki: 7 nM

## CC[C@H](NC(=O)[C@H](CCCNC(=N)N)NC(=O)[C@H](C)NC(=O)[C@H]1CCCN1C(C)=O)C(=O)N[C@@H](CCCNC(=N)N)C(=O)N[C@@H](CCCCN)C(=O)N[C@@H](CCCCN)C(=O)N[C@@H](CCCNC(=N)N)C(=O)N[C@H](C(N)=O)[C@@H](C)O
[6]
  remaining at 2 min: 25%
[7]
  half-life: 66.6 s
Furin [5]
  Ki: 11 nM
